Measurements published in ChEMBL document CHEMBL1124106, “Synthesis of diethylenetriaminepentaacetic acid conjugated inulin and utility for cellular uptake of liposomes” (J Med Chem, 1988).
Several values for one entry are separate records, joined by “and”; a condition that tells them apart may be missing. Equal entries are not always repeated.

Key:
[1] = tested on: Mus musculus; test: Biodistribution in mice lung, after 12 hr of intravenous administration of 1-2 ug ofcompound (entrapped in bovine brain sphingomyelin/ cholesterol multilamellar vehicles); type: ADME, organism-based; conditions: in vivo
Summary of the method: (§1)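 BALB/c mice (about 25 g), 3–5 per group, given 50–100 μL tail-vein injection of 111In-labeled conjugate entrapped in SM/CH (2:1 mol/mol) multilamellar vesicles, approx. 100 000 cpm; dose 1–2 μg phospholipid/g body weight. Killed by cervical dislocation at set times; blood, cumulative excretion and rinsed, blotted, weighed tissues γ-counted, blood background subtracted. Result is % injected dose ± SD.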

[2] = tested on: Mus musculus; test: Biodistribution of compound in mice skin after 1 hr of intravenous injection; type: ADME, organism-based, Zone of skin; conditions: in vivo
Summary of the method: (§2)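 BALB/c mice (about 25 g), n = 4. Free ¹¹¹In- or ⁶⁷Ga-labeled compound (50–100 μL, about 100 000 cpm) was injected into a tail vein. Mice were held in separate cages and killed by cervical dislocation, with blood and cumulative excreta collected. Tissues were rinsed, blotted, weighed and γ-counted, with blood background subtracted (blood volume 8.0%). Values are % injected dose ± SD.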

[3] = tested on: Mus musculus; test: Biodistribution in mice spleen, after 48 hr of intravenous administration of 1-2 ug of compound (entrapped in bovine brain sphingomyelin/ cholesterol multilamellar vehicles); type: ADME, organism-based; conditions: in vivo; summary of the method: as §1
[4] = tested on: Mus musculus; test: Biodistribution in mice intestine, after 1 hr of intravenous administration of 1-2 ug of compound (entrapped in bovine brain sphingomyelin/ cholesterol multilamellar vehicles); type: ADME, organism-based; conditions: in vivo; summary of the method: as §1
[5] = tested on: Mus musculus; test: Biodistribution in mice carcass, after 48 hr of intravenous administrating 1-2 ug of compound (entrapped in bovine brain sphingomyelin/ cholesterol multilamellar vehicles); type: ADME, organism-based; conditions: in vivo; summary of the method: as §1
[6] = tested on: Mus musculus; test: (§3) Biodistribution of compound in mice excretion after 21 hr of intravenous injection; type: ADME, organism-based; conditions: in vivo, 21 h; summary of the method: as §2
[7] = as §3; type: ADME, organism-based; conditions: mouse, excretion (excreta, not specified further), read-out: ID; summary of the method: as §2
[8] = Biodistribution in mice excretion, after 48 hr of intravenous administration of 1-2 ug of compound (entrapped in bovine brain sphingomyelin/ cholesterol multilamellar vehicles) at; type: ADME, organism-based; conditions: mouse, excretion (excreta, not specified further), read-out: ID; summary of the method: as §1
[9] = tested on: Mus musculus; test: Biodistribution in mice liver, after 1 hr of intravenous administration of 1-2 ug of compound (entrapped in bovine brain sphingomyelin/ cholesterol multilamellar vehicles); type: ADME, organism-based; conditions: in vivo; summary of the method: as §1
[10] = tested on: Mus musculus; test: Biodistribution of compound in mice intestine after 0.17 hr of intravenous injection; type: ADME, organism-based; conditions: in vivo; summary of the method: as §2
[11] = tested on: Mus musculus; test: Biodistribution in mice kidneys, after 24 hr of intravenous administration of 1-2 ug of compound (entrapped in bovine brain sphingomyelin/ cholesterol multilamellar vehicles); type: ADME, organism-based, Kidney; conditions: in vivo; summary of the method: as §1
[12] = tested on: Mus musculus; test: Biodistribution in mice blood, after 24 hr of intravenous administration of 1-2 ug of compound (entrapped in bovine brain sphingomyelin/ cholesterol multilamellar vehicles); type: ADME, organism-based; conditions: in vivo; summary of the method: as §1
[13] = tested on: Mus musculus; test: Biodistribution of compound in mice spleen after 1 hr of intravenous injection; type: ADME, organism-based; conditions: in vivo; summary of the method: as §2
[14] = tested on: Mus musculus; test: (§4) Biodistribution of compound in mice excretion after 1 hr of intravenous injection; type: ADME, organism-based; conditions: in vivo, 1 h; summary of the method: as §2
[15] = as §4; type: ADME, organism-based; conditions: mouse, excretion (excreta, not specified further), read-out: ID; summary of the method: as §2
[16] = tested on: Mus musculus; test: (§5) Biodistribution of compound in mice excretion after 0.17 hr of intravenous injection; type: ADME, organism-based; conditions: in vivo, 0.17 h; summary of the method: as §2
[17] = as §5; type: ADME, organism-based; conditions: mouse, excretion (excreta, not specified further), read-out: ID; summary of the method: as §2
[18] = tested on: Mus musculus; test: Biodistribution in mice skin, after 48 hr of intravenous administration of 1-2 ug ofcompound (entrapped in bovine brain sphingomyelin/ cholesterol multilamellar vehicles); type: ADME, organism-based, Zone of skin; conditions: in vivo; summary of the method: as §1
[19] = tested on: Mus musculus; test: Biodistribution of compound in mice blood after 0.17 hr of intravenous injection; type: ADME, organism-based; conditions: in vivo; summary of the method: as §2
[20] = tested on: Mus musculus; test: Biodistribution in mice spleen, after 1 hr of intravenous aadministration of 1-2 ug of compound (entrapped in bovine brain sphingomyelin/ cholesterol multilamellar vehicles); type: ADME, organism-based; conditions: in vivo; summary of the method: as §1
[21] = tested on: Mus musculus; test: Biodistribution in mice carcass, after 24 hr of intravenous administration of 1-2 ug ofcompound (entrapped in bovine brain sphingomyelin/ cholesterol multilamellar vehicles); type: ADME, organism-based; conditions: in vivo; summary of the method: as §1
[22] = tested on: Mus musculus; test: Biodistribution in mice heart, after 24 hr of intravenous administration of 1-2 ug of compound (entrapped in bovine brain sphingomyelin/ cholesterol multilamellar vehicles); type: ADME, organism-based; conditions: in vivo; summary of the method: as §1
[23] = tested on: Mus musculus; test: Biodistribution of compound in mice liver after 0.17 hr of intravenous injection; type: ADME, organism-based; conditions: in vivo; summary of the method: as §2
[24] = tested on: Mus musculus; test: Biodistribution in mice stomach, after 12 hr of intravenous administration of 1-2 ug of compound (entrapped in bovine brain sphingomyelin/ cholesterol multilamellar vehicles); type: ADME, organism-based; conditions: in vivo
Summary of the method: (§6)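 BALB/c mice (about 25 g), groups of 2–5. Compound ¹¹¹In-loaded into SM/CH (2:1, mol/mol) multilamellar vesicles, given as a single tail-vein injection. Lipid dose was 1–2 μg phospholipid/g body weight, in 50–100 μL carrying about 100 000 cpm. Mice were killed by cervical dislocation. Organs were rinsed, blotted, weighed and γ-counted, with blood background subtracted. Values are % injected dose ± SD.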

[25] = tested on: Mus musculus; test: Biodistribution of compound in mice carcass after 1 hr of intravenous injection; type: ADME, organism-based; conditions: in vivo; summary of the method: as §2
[26] = tested on: Mus musculus; test: Biodistribution in mice brain, after 24 hr of intravenous administration of 1-2 ug of compound (entrapped in bovine brain sphingomyelin/ cholesterol multilamellar vehicles); type: ADME, organism-based; conditions: in vivo; summary of the method: as §1
[27] = tested on: Mus musculus; test: Biodistribution in mice blood, after 12 hr of intravenous administration of 1-2 ug of compound (entrapped in bovine brain sphingomyelin/ cholesterol multilamellar vehicles); type: ADME, organism-based; conditions: in vivo; summary of the method: as §1
[28] = tested on: Mus musculus; test: Biodistribution of compound in mice intestine after 1 hr of intravenous injection; type: ADME, organism-based; conditions: in vivo; summary of the method: as §2
[29] = tested on: Mus musculus; test: Biodistribution in mice leg muscle, after 12 hr of intravenous administration of 1-2 ug of compound (entrapped in bovine brain sphingomyelin/ cholesterol multilamellar vehicles); type: ADME, organism-based, Muscle tissue; conditions: in vivo; summary of the method: as §1
[30] = tested on: Mus musculus; test: Biodistribution of compound in mice tail after 1 hr of intravenous injection; type: ADME, organism-based; conditions: in vivo; summary of the method: as §2
[31] = tested on: Mus musculus; test: Biodistribution of compound in mice skin after 0.17 hr of intravenous injection; type: ADME, organism-based, Zone of skin; conditions: in vivo; summary of the method: as §2
[32] = Biodistribution in mice excretion, after 12 hr of intravenous administration of 1-2 ug of compound (entrapped in bovine brain sphingomyelin/ cholesterol multilamellar vehicles); type: ADME, organism-based; conditions: mouse, excretion (excreta, not specified further), read-out: ID; summary of the method: as §1
[33] = tested on: Mus musculus; test: Biodistribution of compound in mice carcass after 0.17 hr of intravenous injection; type: ADME, organism-based; conditions: in vivo; summary of the method: as §2
[34] = tested on: Mus musculus; test: Biodistribution in mice carcass, after 12 hr of intravenous administration of 1-2 ug of compound (entrapped in bovine brain sphingomyelin/ cholesterol multilamellar vehicles); type: ADME, organism-based; conditions: in vivo; summary of the method: as §1
[35] = tested on: Mus musculus; test: Biodistribution in mice lung, after 1 hr of intravenous administration of 1-2 ug of compound (entrapped in bovine brain sphingomyelin/ cholesterol multilamellar vehicles); type: ADME, organism-based; conditions: in vivo; summary of the method: as §1
[36] = tested on: Mus musculus; test: Biodistribution in mice spleen, after 12 hr of intravenous administration of 1-2 ug of compound (entrapped in bovine brain sphingomyelin/ cholesterol multilamellar vehicles); type: ADME, organism-based; conditions: in vivo; summary of the method: as §1
[37] = tested on: Mus musculus; test: Biodistribution in mice carcass, after 1 hr of intravenous administration of 1-2 ug ofcompound (entrapped in bovine brain sphingomyelin/ cholesterol multilamellar vehicles); type: ADME, organism-based; conditions: in vivo; summary of the method: as §1
[38] = tested on: Mus musculus; test: Biodistribution of compound in mice kidneys after 21 hr of intravenous injection; type: ADME, organism-based, Kidney; conditions: in vivo; summary of the method: as §2
[39] = tested on: Mus musculus; test: Biodistribution in mice tail, after 24 hr of intravenous administration of 1-2 ug of compound (entrapped in bovine brain sphingomyelin/ cholesterol multilamellar vehicles); type: ADME, organism-based; conditions: in vivo; summary of the method: as §6
[40] = tested on: Mus musculus; test: Biodistribution in mice fat, after 24 hr of intravenous administration of 1-2 ug of compound (entrapped in bovine brain sphingomyelin/ cholesterol multilamellar vehicles); type: ADME, organism-based; conditions: in vivo; summary of the method: as §1
[41] = tested on: Mus musculus; test: Biodistribution in mice fat, after 48 hr of intravenous administration of 1-2 ug of compound (entrapped in bovine brain sphingomyelin/ cholesterol multilamellar vehicles); type: ADME, organism-based; conditions: in vivo; summary of the method: as §1

In the case of NCCNC(=O)CN(CCN(CCN(CC(=O)O)CC(=O)O)CC(=O)O)CC(=O)O, the ID [1] is reported as 0.1%, the ID [2] is reported as 5.8% and 7.7% and the ID [3] is reported as 2.9%. For the same compound, the ID [4] was 0.7%, the ID [5] was 1.3% and the ID [6] was 69.5%. For the same compound, the dose excreted at 21 h [7] was 77.1%, the dose excreted at 48 h [8] was 0% and the ID [9] was 55.1%. For the same compound, the ID [10] was 2.2% and 2.4%, the ID [11] was 0.5% and the ID [12] was 0.4%. The ID [13] was 0.1% and 0%, the ID [14] was 50% and the dose excreted at 1 h [15] was 50.7%. It also gave an ID [16] of 3.2%, a dose excreted at 0.17 h [17] of 3.6% and an ID [18] of 2.8%. For the same compound, the ID [19] was 21.1% and 20.9%, the ID [20] was 3.9% and the ID [21] was 2.1%. The ID [22] was 0%, the ID [23] was 0.6% and 1.3% and the ID [24] was 0.2%. For the same compound, the ID [25] was 4.1% and 9.1%, the ID [26] was 0.2% and the ID [27] was 0.5%. The ID [28] was 0.8% and 1.4%, the ID [29] was 0.4% and the ID [30] was 2%. The ID [31] was 15.6% and 15.1%, the dose excreted at 12 h [32] was 0% and the ID [33] was 14.2% and 19.3%. For the same compound, the ID [34] was 2%, the ID [35] was 0.4% and the ID [36] was 4%. For the same compound, the ID [37] was 4%, the ID [38] was 0.8% and 0.9% and the ID [39] was 0.9%. The ID [40] was 0.4% and the ID [41] was 0.1%.
